In ChEMBL document CHEMBL1123137 (J Med Chem, 1985):

Tests used:
[1] = target: Adenosine receptor A2a (Canis lupus familiaris) (UniProt P11617); assay: Molar potency ratio was evaluated
[2] = HPLC capacity factor (k'); assay type: ADME
Albumin = Albumin (Bos taurus, UniProt P02769); assay: Serum albumin binding; conditions: cattle
Procedure, shortened: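 Affinity for bovine serum albumin measured by Hummel–Dreyer method adapted for HPLC. Samples of BSA (0.25–2 g/dL) with 25 μM analogue in 0.1 M NaH2PO4, pH 7.4, were applied to an Aquapore OH-100 column equilibrated with 25 μM analogue in the same buffer. Effluent absorbance was read at 254 nm. Duplicate estimates were made at each of two BSA concentrations, usually 1 and 2 g/dL.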

Chain of Adenosine receptor A2a (Canis lupus familiaris) (P11617 whole entry, looked up): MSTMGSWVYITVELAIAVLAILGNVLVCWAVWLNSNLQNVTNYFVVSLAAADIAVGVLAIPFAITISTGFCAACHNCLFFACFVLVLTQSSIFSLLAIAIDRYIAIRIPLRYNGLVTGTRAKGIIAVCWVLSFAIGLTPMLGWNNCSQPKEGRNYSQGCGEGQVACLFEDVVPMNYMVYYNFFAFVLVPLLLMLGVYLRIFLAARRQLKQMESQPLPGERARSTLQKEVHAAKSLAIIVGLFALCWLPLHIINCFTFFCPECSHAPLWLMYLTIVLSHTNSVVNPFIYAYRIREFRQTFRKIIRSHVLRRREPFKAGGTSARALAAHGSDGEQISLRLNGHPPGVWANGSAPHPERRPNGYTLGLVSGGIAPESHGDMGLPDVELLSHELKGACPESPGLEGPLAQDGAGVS
Chain of Albumin (P02769 whole entry): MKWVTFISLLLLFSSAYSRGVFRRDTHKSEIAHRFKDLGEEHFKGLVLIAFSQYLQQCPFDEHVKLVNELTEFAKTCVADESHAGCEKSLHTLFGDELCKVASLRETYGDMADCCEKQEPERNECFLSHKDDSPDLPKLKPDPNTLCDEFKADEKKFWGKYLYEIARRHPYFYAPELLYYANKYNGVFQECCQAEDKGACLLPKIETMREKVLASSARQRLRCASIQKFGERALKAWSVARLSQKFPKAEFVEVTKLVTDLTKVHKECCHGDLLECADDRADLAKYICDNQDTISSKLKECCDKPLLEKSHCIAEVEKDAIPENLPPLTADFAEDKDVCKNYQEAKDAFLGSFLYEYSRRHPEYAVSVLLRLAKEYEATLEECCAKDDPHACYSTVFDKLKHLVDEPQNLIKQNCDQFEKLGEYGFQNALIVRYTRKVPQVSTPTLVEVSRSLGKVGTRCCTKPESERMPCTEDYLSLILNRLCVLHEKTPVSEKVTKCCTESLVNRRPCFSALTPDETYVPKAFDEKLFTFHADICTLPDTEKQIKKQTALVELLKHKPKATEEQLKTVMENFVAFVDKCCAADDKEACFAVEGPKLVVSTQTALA

Compound | MPR [1] | k' [2] | Amount bound (Albumin) [M/g]
CC(C)(Cc1ccccc1)Nc1ncnc2c1ncn2C1O[C@H](CO)[C@@H](O)[C@H]1O (stereo partly specified) | 0.011 | 7.43 | –
OC[C@H]1OC(n2cnc3c(NCC4CCCCC4)ncnc32)[C@H](O)[C@@H]1O (stereo partly specified) | 0.14 | 4.67 | 7.1
OC[C@H]1O[C@@H](n2cnc3/c(=N\O)[nH]cnc32)[C@H](O)[C@@H]1O | 0.16 | – | –
CCCCCCNc1ncnc2c1ncn2C1O[C@H](CO)[C@@H](O)[C@H]1O (stereo partly specified) | 0.2 | 5.88 | –
CCCC(CCC)Nc1ncnc2c1ncn2C1O[C@H](CO)[C@@H](O)[C@H]1O (stereo partly specified) | 0.81 | 5.57 | 7.1
NCCNc1ncnc2c1ncn2C1O[C@H](CO)[C@@H](O)[C@H]1O (stereo partly specified) | 0.072 | 0.11 | –
OC[C@H]1O[C@@H](n2cnc3c(NC4CC4)ncnc32)[C@H](O)[C@@H]1O | 0.38 | 0.2 | –
OC[C@H]1O[C@@H](n2cnc3/c(=N\OCc4ccccc4)[nH]cnc32)[C@H](O)[C@@H]1O | 0.42 | 1.04 | –
OC[C@H]1O[C@@H](n2cnc3c(N[C@H]4C[C@@H]4c4ccccc4)ncnc32)[C@H](O)[C@@H]1O | 0.7 | 2.36 | –
C[C@H](CCc1ccccc1)Nc1ncnc2c1ncn2[C@@H]1O[C@H](CO)[C@@H](O)[C@H]1O | 0.19 | 6.11 | –
CN(Nc1ncnc2c1ncn2C1O[C@H](CO)[C@@H](O)[C@H]1O)c1ccccc1 (stereo partly specified) | 1.8 | 0.93 | –
OC[C@H]1O[C@@H](n2cnc3c(Cl)ncnc32)[C@H](O)[C@@H]1O | 0.023 | – | –
CNc1ncnc2c1ncn2[C@@H]1O[C@H](CO)[C@@H](O)[C@H]1O | 0.05 | 0.07 | –
C=CCNc1ncnc2c1ncn2[C@@H]1O[C@H](CO)[C@@H](O)[C@H]1O | 0.23 | 0.36 | –
OCCNc1ncnc2c1ncn2C1O[C@H](CO)[C@@H](O)[C@H]1O (stereo partly specified) | 0.14 | 0.14 | 0.53
CC(C)(C)CNc1ncnc2c1ncn2C1O[C@H](CO)[C@@H](O)[C@H]1O (stereo partly specified) | 0.064 | 2.5 | –
CC(CC1CCCCC1)Nc1ncnc2c1ncn2C1O[C@H](CO)[C@@H](O)[C@H]1O (stereo partly specified) | 0.15 | 8.92 | 19.3
CC[C@H](CO)Nc1ncnc2c1ncn2[C@@H]1O[C@H](CO)[C@@H](O)[C@H]1O | 0.77 | 0.4 | –
CCCC(C)Nc1ncnc2c1ncn2C1O[C@H](CO)[C@@H](O)[C@H]1O (stereo partly specified) | 1.1 | 2.38 | –
CCCCNc1ncnc2c1ncn2[C@@H]1O[C@H](CO)[C@@H](O)[C@H]1O | 0.38 | 1.59 | 1.06

Compound | MPR [1] | k' [2] | Amount bound (Albumin) [M/g]
CCCCC(C)Nc1ncnc2c1ncn2C1O[C@H](CO)[C@@H](O)[C@H]1O (stereo partly specified) | 0.56 | 4.46 | –
C[C@@H](Cc1ccccc1)Nc1ncnc2c1ncn2[C@@H]1OC(CO)[C@@H](O)[C@H]1O (single isomer, unassigned) | – | 2.61 | –
OC[C@H]1O[C@@H](n2cnc3c(NC4CC5CCC4C5)ncnc32)[C@H](O)[C@@H]1O (stereo in doubt; 58) [listing 1 of 2 here] | 0.55 | – | –
CCCCCC(C)Nc1ncnc2c1ncn2C1O[C@H](CO)[C@@H](O)[C@H]1O (stereo partly specified) | 0.31 | 8.54 | –
OC[C@H]1O[C@@H](n2cnc3c(NC4CC5CCC4C5)ncnc32)[C@H](O)[C@@H]1O (stereo in doubt; 57) [listing 1 of 2 here] | – | 2.63 | –
C[C@@H](CO)Nc1ncnc2c1ncn2C1O[C@H](CO)[C@@H](O)[C@H]1O (stereo partly specified) | 0.098 | 0.28 | –
C#CCNc1ncnc2c1ncn2C1O[C@H](CO)[C@@H](O)[C@H]1O (stereo partly specified) | 0.23 | 0.21 | –
OC[C@H]1OC(n2cnc3c(NCCC4CCCCC4)ncnc32)[C@H](O)[C@@H]1O (stereo partly specified) | 0.04 | 8.92 | –
OC[C@H]1O[C@@H](n2cnc3c(N[C@@H]4C[C@H]4c4ccccc4)ncnc32)[C@H](O)[C@@H]1O | 0.31 | 2.43 | –
OC[C@H]1O[C@@H](n2cnc3c(NO)ncnc32)[C@H](O)[C@@H]1O | – | 0.16 | –
OC[C@H]1O[C@@H](n2cnc3c(NC4CCCCCC4)ncnc32)[C@H](O)[C@@H]1O | 0.18 | 4.04 | 3.4
C[C@@H](CNc1ncnc2c1ncn2[C@@H]1O[C@H](CO)[C@@H](O)[C@H]1O)c1ccccc1 | 2.4 | 2.89 | –
OC[C@H]1OC(n2cnc3c(NCC(O)c4ccccc4)ncnc32)[C@H](O)[C@@H]1O (stereo partly specified) | 1.4 | 0.79 | –
C[C@@H](Nc1ncnc2c1ncn2[C@@H]1O[C@H](CO)[C@@H](O)[C@H]1O)[C@H](O)c1ccccc1 | 1.8 | 0.96 | –
CC1(Nc2ncnc3c2ncn3C2O[C@H](CO)[C@@H](O)[C@H]2O)CCCC1 (stereo partly specified) | 0.033 | 5.02 | –
C[C@@H](Nc1ncnc2c1ncn2[C@@H]1O[C@H](CO)[C@@H](O)[C@H]1O)[C@@H](O)c1ccccc1 | 2.9 | 1.32 | –
OC[C@H]1O[C@@H](n2cnc3c(NC4C5CCC4CC5)ncnc32)[C@H](O)[C@@H]1O (stereo partly specified) | 0.39 | 3.5 | –
CCCCCNc1ncnc2c1ncn2[C@@H]1O[C@H](CO)[C@@H](O)[C@H]1O | 0.36 | 3.08 | –
OC[C@H]1OC(n2cnc3c(NCC4CC4)ncnc32)[C@H](O)[C@@H]1O (stereo partly specified) | 0.58 | 0.71 | –
CC(C)(C)CCNc1ncnc2c1ncn2C1O[C@H](CO)[C@@H](O)[C@H]1O (stereo partly specified) | 0.084 | 4.71 | –

Compound | MPR [1] | k' [2] | Amount bound (Albumin) [M/g]
CC[C@@H](CO)Nc1ncnc2c1ncn2[C@@H]1O[C@H](CO)[C@@H](O)[C@H]1O | 0.12 | 0.52 | –
CCCCCCC(C)Nc1ncnc2c1ncn2C1O[C@H](CO)[C@@H](O)[C@H]1O (stereo partly specified) | 0.052 | 16.88 | –
COc1ncnc2c1ncn2[C@@H]1O[C@H](CO)[C@@H](O)[C@@H]1O | 0.004 | 0.16 | –
Cc1ncnc2c1ncn2[C@@H]1O[C@H](CO)[C@@H](O)[C@H]1O | 0.007 | – | –
OC[C@H]1O[C@@H](n2cnc3c(NC4CC5CCC4C5)ncnc32)[C@H](O)[C@@H]1O (stereo in doubt; 58) [listing 2 of 2 here] | – | 2.64 | 2.09
OC[C@H]1O[C@@H](n2cnc3c(NC4CCCC4)ncnc32)[C@H](O)[C@@H]1O [N6-CYCLOPENTYLADENOSINE] | 1.8 | 1.25 | –
CCCNc1ncnc2c1ncn2C1O[C@H](CO)[C@@H](O)[C@H]1O (stereo partly specified) | 0.64 | 0.57 | –
CCC(CNc1ncnc2c1ncn2C1O[C@H](CO)[C@@H](O)[C@H]1O)c1ccccc1 (stereo partly specified) | 3.3 | 5.89 | –
OC[C@H]1OC(n2cnc3c(NC(C4CC4)C4CC4)ncnc32)[C@H](O)[C@@H]1O (stereo partly specified) | 1.5 | 2.68 | –
OC[C@H]1O[C@@H](n2cnc3cncnc32)[C@H](O)[C@@H]1O | 0.023 | – | –
OC[C@H]1O[C@@H](n2cnc3c(NC4CC5CCC4C5)ncnc32)[C@H](O)[C@@H]1O (stereo in doubt; 57) [listing 2 of 2 here] | 0.54 | – | –
OC[C@H]1O[C@@H](n2cnc3c(NC4CCCCC4)ncnc32)[C@H](O)[C@@H]1O | – | 2.12 | 1.3
CCNc1ncnc2c1ncn2C1O[C@H](CO)[C@@H](O)[C@H]1O (stereo partly specified) | 0.15 | 0.29 | –
CN(C)c1ncnc2c1ncn2[C@@H]1O[C@H](CO)[C@@H](O)[C@H]1O | 0.001 | – | –
C[C@@H](CCc1ccccc1)Nc1ncnc2c1ncn2[C@@H]1O[C@H](CO)[C@@H](O)[C@H]1O | 0.05 | 6.47 | –
C[C@H](CNc1ncnc2c1ncn2[C@@H]1O[C@H](CO)[C@@H](O)[C@H]1O)c1ccccc1 | 3 | 3 | –
OC[C@H]1OC(n2cnc3c(NC(Cc4ccccc4)Cc4ccccc4)ncnc32)[C@H](O)[C@@H]1O (stereo partly specified) | 0.33 | 14.83 | –
NNc1ncnc2c1ncn2[C@@H]1O[C@H](CO)[C@@H](O)[C@H]1O | 0.046 | 0.14 | –
C[C@H](Nc1ncnc2c1ncn2[C@@H]1O[C@H](CO)[C@@H](O)[C@H]1O)c1ccccc1 | 0.2 | 1.89 | –
OC[C@H]1O[C@@H](n2cnc3c(NC4CCC4)ncnc32)[C@H](O)[C@@H]1O | 1.6 | 0.2 | –
